UPR XBP1 act – activators of adaptive arm of unfolded protein response (XBP1) | CHO-XBP1 luciferase reporter, IRE1-XBP1 UPR activation, luminescence; percent of tunicamycin response, DMSO as zero | activation, % at 20 µM | 330,000 tested, 0.33% active;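 active = versus positive control, 20 µM dose yields 30% or more activation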;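 also: 100% = tunicamycin at 10 µg/mL and 0% = DMSO only wells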
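Test system: CHO-XBP1 luciferase reporter cells | Buffer or medium: Serum-containing F12 medium, 10% FBS | Schedule: 6 h compound exposure at 37 °C, 5% CO2 | Detection: Steady-Glo luciferase glow luminescence, 10 min after reagent addition | Read-out basis: Activation, % of tunicamycin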
Mdm2 ligase inh – inhibitors of human Mdm2 E3 ubiquitin ligase; cell-based MDM2 ubiquitination luciferase reporter, 2 h; 0 = plate control, 100 = twice control, blank-subtracted; signal enhancement, % at 5 µM; 210,000 tested, 0.11% active; AID 1230;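 active = signal enhancement of 30% or more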;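 also: luminescence tracks abundance of the self-degrading MDM2-luciferase fusion protein; higher signal means inhibition of MDM2 E3 ligase activity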
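Material: stable MDM2–luciferase fusion reporter cells / Quantity: 2000 cells/well / Dosing: single 5 µM compound dose, 0.2% final DMSO / Buffer or medium: DMEM / Schedule: 4 h cell settling then 2 h compound exposure, 37 °C / Detection: luminescence with SteadyLite reagent, 15 min at room temperature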
B2AR ag – human beta-2 adrenergic receptor agonism by FAP; P07550; Am2.2-beta2AR cells, FAP receptor internalization, flow cytometry; response, % (no concentration beside the values); 340,000 tested, 0.43% active;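 active = response above a set limit, near 3 SD of response in nonfluorescent compounds, cut at about 42% in these data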
Target sequence (P07550 whole entry, looked up): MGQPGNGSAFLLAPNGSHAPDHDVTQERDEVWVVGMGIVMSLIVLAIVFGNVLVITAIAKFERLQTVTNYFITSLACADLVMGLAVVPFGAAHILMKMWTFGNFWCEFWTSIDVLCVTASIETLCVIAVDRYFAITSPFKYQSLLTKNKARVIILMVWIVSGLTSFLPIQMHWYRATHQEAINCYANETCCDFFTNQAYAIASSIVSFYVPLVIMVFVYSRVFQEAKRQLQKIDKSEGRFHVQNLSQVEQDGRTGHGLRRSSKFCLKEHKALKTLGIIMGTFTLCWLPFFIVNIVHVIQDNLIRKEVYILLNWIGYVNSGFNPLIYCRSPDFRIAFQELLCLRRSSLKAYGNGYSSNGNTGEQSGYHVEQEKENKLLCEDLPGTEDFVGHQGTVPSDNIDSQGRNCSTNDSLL
Dynein transport – dynein cargo transport inhibition. 3617.4 mouse cells, GR-EGFP nuclear translocation imaging; test concentration mostly 20 µM; stimulated with dexamethasone, 1 µM; active compounds read low. z-score, hits read low. 220,000 tested, 0.47% active. AID 1381;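 active = plate z-score of nuclear minus cytoplasmic receptor signal below a set negative limit, without overly bright fluorescence or cell loss, cut at about -3.5 in these data, passing the limit was not always enough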;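 also: z-score of nuclear minus cytoplasmic ring GR-EGFP intensity difference per well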
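Buffer or medium: tet-free, stripped-serum medium; Also added: dexamethasone, 1.0 µM final; Technique: high-content fluorescence imaging after fixation; Times: 48 h induction, 1 h compound, 30 min dex at 37 °C; Read-out: per-cell GR-EGFP intensity, nucleus versus surrounding cytoplasmic ring, well-averaged.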
Mdm2-MdmX inh – inhibitors of human Mdm2/MdmX interaction | AID 485346 | inhibition, % at 8 µM | SaOS-2 split-luciferase Mdm2/MdmX complementation, luminescence | 330,000 tested, 3% active;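 active = inhibition of at least 50% at 8 µM in the primary screen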
UPR CHOP act – activators of apoptotic arm of unfolded protein response (CHOP); CHO-CHOP luciferase reporter, UPR activation, luminescence; percent of tunicamycin response over DMSO baseline; activation, % at 10 µM; 330,000 tested, 0.34% active;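 active = at 10 µM dose, activation of 40% or more, normalized to positive control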;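 also: 100% = tunicamycin at 10 µg/mL and 0% = DMSO alone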
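Test system: CHO CHOP reporter cells. Input: 500 CHO-CHOP cells per well. Medium: F12 with 10% FBS. Technique: luciferase luminescence. Measure: percent activation relative to tunicamycin control. Dosing: 10 µM compound, 0.5% DMSO. Timing: 16-18 h cell attachment, then 6 h compound exposure, 37 °C.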
Mdm2 MdmX conf – human Mdm2/MdmX binding inhibition, confirmed. shares compounds with Mdm2-MdmX inh. luminescent assay. inhibition, % at 8 µM. 10,000 tested, 55% active. AID 489028; in the data active = inhibition above about 40%
Full FLuc ctr – inhibits full-length luciferase, flagging false Mdm2/MdmX hits; shares compounds with Mdm2-MdmX inh; SaOS-2 full-length luciferase counterscreen, luminescence; inhibition, % at 8 µM; 6,200 tested, 77% active; AID 504607;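 active = mean inhibition at 8 µM reaching about 37%, which flags the compound as non-specific, limit read from the data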;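 also: p53-null SaOS-2 cells with luciferase driven by a doxycycline-inducible promoter; compound on cells about two nights before reading with doxycycline added after day one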
The depositor's hits bear a star; nt = no result shown. In the library only some 3.7% were active in any assay of this set; here they are far more common.

SMILES	UPR XBP1 act	Mdm2 ligase inh	B2AR ag	Dynein transport	Mdm2-MdmX inh	UPR CHOP act	Mdm2 MdmX conf	Full FLuc ctr
COC(=O)C1=C(C)N(Cc2ccccc2)C(=NCCc2c[nH]c3ccccc23)N[C@H]1c1cccc(C(F)(F)F)c1	17	nt	12	nt	100*	3	41*	58*
NC(=O)[C@@H]1CC2(CC(c3cccc(NC(=O)CC(c4ccccc4)c4ccccc4)c3)=NO2)CN1C(=O)COc1ccc(Cl)cc1 (some centres undefined)	-5	-5	8	0.99	73*	9	42*	80*
COc1ccc(C2=NOC(COc3ccc4c(C)cc(=O)oc4c3)C2)c(OC)c1 (centres undefined)	2	nt	20	-0.46	56*	0	56*	60*
Cc1ccc2c(cnn2C(=O)CCC(=O)NC2CCCCC2)c1	-2	nt	-2	nt	10	-1	nt	nt
O=S(=O)(C/C(=C/CO)S(=O)(=O)c1ccccc1)c1ccccc1	-6	16	28	-3	89*	-9	96*	51*
CC1=CC(C)(C)Nc2ccc(OC(=O)CN3C(=O)c4ccccc4C3=O)cc21	-4	-11	1	-0.38	97*	10	26	13
O=[N+]([O-])c1ccc(/C=N/NC(=S)Nc2ccc(Cl)cc2Cl)s1	5	nt	-11	-0.59	63*	4	70*	52*
CC1C(c2ccccc2)N(C)C(c2ccccc2)C(C)C1(O)C#Cc1ccccc1 (centres undefined)	2	-4	13	0.19	71*	-1	25	nt
CC(=O)c1cccc(NC(=O)C(OC(=O)c2cccs2)c2ccccc2)c1 (centres undefined)	1	8	-5	-0.55	-9	2	nt	nt
O=C(Oc1c(Cl)cc(Cl)c2cccnc12)c1cccs1	3	-1	15	0.23	76*	0	57*	32
COc1ccc2[nH]c(=O)c(CN(c3ccccc3OC)S(=O)(=O)c3ccccc3)cc2c1	0	nt	-1	nt	60*	2	38	89*
C=CCC[C@H](Cc1ccc(F)cc1)C(=O)OC[C@@H](Cc1c[nH]c2ccccc12)NC(=O)[C@@H](CC=C)CC(=O)N(CCO)Cc1ccccc1	2	nt	22	nt	86*	10	13	nt
COCc1nnc(NC(=O)C2CC(=O)N(c3ccc(C)c(Cl)c3)C2)s1 (centres undefined)	-1	nt	-1	nt	-9	-1	nt	nt
Cc1ccc2nc(NC(=O)c3cc(-c4ccco4)nc4ccccc34)sc2c1	-3	6	4	-0.32	61*	1	31	nt
COc1ccc(C(=O)Nc2ccc(O)c3c(=O)cc(-c4cccc(Cl)c4)oc23)cc1	0	13	6	1.1	33	4	nt	nt
COc1ccc(NC(=O)C(=O)NCCC2CCCCN2S(=O)(=O)c2cccs2)cc1 (centres undefined)	0	nt	-7	nt	52*	0	73*	75*
CCOC(=O)c1c(C)[nH]c(C)c1S(=O)(=O)N(C)CC(=O)Nc1ccccc1F	-3	nt	1	nt	-6	3	nt	nt
CC(C)Cc1nc2sc3c(=O)n(N)cnc3c2c2c1COC(C)(C)C2	5	-12	4	-1.5	28	3	nt	nt
O=C(Nc1cc2c(cc1Cl)-c1ccc([N+](=O)[O-])cc1C2=NO)C(F)(F)F	nt	nt	-14	nt	nt	nt	nt	nt
Cc1cc(OC2CCCCC2)nc(NCc2ccccc2)n1	-1	nt	-2	1.6	50*	1	31	nt
COc1ccc(C(=O)c2c(C(F)(F)F)oc3c2C(=O)c2ccccc2C3=O)cc1	-3	nt	13	0.39	78*	-1	66*	54*
Cc1ccc(C(=O)OCC(=O)Nc2ccccc2)cc1NC(=O)c1ccco1	1	-18	11	-0.1	-19	5	nt	nt
CCCn1c(=O)c2[nH]c(-c3ccc(OCC(=O)Nc4ccc(C#N)cc4)cc3)nc2n(CCC)c1=O	-8	nt	2	nt	53*	2	22	nt
COc1ccc(CN2CCN(Cc3c[nH]c4ccccc34)CC2)cc1	0	nt	4	nt	-26	0	nt	nt
O=C(NC1CCCCC1)c1sc(=S)n2c1[nH]c(=O)c1ccccc12	0	-23	8	-0.22	70*	1	21	nt
SMILES	UPR XBP1 act	Mdm2 ligase inh	B2AR ag	Dynein transport	Mdm2-MdmX inh	UPR CHOP act	Mdm2 MdmX conf	Full FLuc ctr
Cc1ccc(Nc2nc(C)c3c(n2)CC(C)CC3=O)c(C)c1 (centres undefined)	5	-27	-2	1.5	23	-1	nt	nt
C=CCc1cc(/C=C2/NC(=S)NC2=O)cc(OC)c1O	10	-2	-10	-0.3	55*	-4	20	nt
CC(C)OC(=O)c1ccc2nc3ccccc3nc2c1	-1	nt	11	nt	-184	3	nt	nt
O=C(CC(=O)Nc1cccc(Cl)c1Cl)Nc1cccc(Cl)c1Cl	1	nt	5	nt	-1	1	nt	nt
Cn1cnnc1Sc1nc([N+](=O)[O-])nn1C	-2	-11	5	0.37	8	-1	nt	nt
O=C(CN1c2cccc3cccc(c23)S1(=O)=O)N1CCN(c2ccccc2)CC1	0	nt	-6	nt	-13	1	nt	nt
Cc1ccc2c(c1)C(=O)C(=O)N2c1ccc(Cl)cc1	-2	nt	2	nt	22	0	nt	nt
CCCS(=O)(=O)c1c(S(=O)(=O)CCC)c2c(C)cccn2c1C(=O)N/N=C/c1cc(O)cc(O)c1	-3	-16	14	-0.91	58*	1	57*	37*
Cn1cc(CN(CCCN2CCOCC2)C(=S)Nc2cccc(Cl)c2)c2ccccc21	-2	-8	10	0.83	25	-1	nt	nt
COc1cccc(-c2nc(C(=O)NCC3CCCO3)cc3c2[nH]c2ccccc23)c1 (centres undefined)	5	nt	17	nt	65*	7	25	nt
CCn1nc(C)c(CN2CCC(C(=O)Nc3cccc(-c4cccc(Cl)c4)c3)CC2)c1C	-1	nt	12	nt	80*	-1	40*	62*
Cc1cccc2c1-c1sc(C(=O)N3CCCCC3)cc1CO2	7	nt	7	nt	-149	2	nt	nt
Oc1ccc(N=Nc2ccc3c(c2)OCO3)c2ccccc12	0	nt	nt	-0.97	94*	66*	92*	59*
Cc1ccc2nc(CSc3nnc4ccccn34)cc(=O)n2c1	-3	-9	-6	1.6	15	1	nt	nt
COc1cccc(CN2CCN(Cc3ccc(O)cc3)CC2CCO)c1 (centres undefined)	-2	-8	-2	1.6	15	-1	nt	nt

Bioassay records: PubChem, several laboratories
